Results published in ChEMBL document CHEMBL2150952 (J Med Chem, 2011).
Active and inactive are the calls of the source. The rule behind the calls is not given here.

Tests used:
Liver = experiment: Ratio drug uptake in liver to harderian gland of C57BL6 mouse at 10 mg/kg, po measured 6 hrs post dose; assay type: ADME, organism-based; set-up: dose 10 mg/kg, route oral; conditions: in vivo
Method in brief: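 Single oral dose of 10 mg/kg in 0.5% methylcellulose to fed C57BL6 mice (n = 2). Animals sacrificed 6 h post dose. Plasma, liver, skin and Harderian gland collected. Tissues homogenized in MeCN/water with internal standard and drug quantified by LC-MS against a standard curve made in blank plasma. Concentration ratio calculated.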

Acyl-CoA desaturase 1 [1] = molecular target: T1, Acyl-CoA desaturase 1 (Rattus norvegicus, UniProt P07308); experiment: Inhibition of SCD-1 activity in Sprague-Dawley rat microsome assessed as reduction in [I-14C] stearoyl CoA desaturation by scintillation counting; assay type: microsomes
T1 sequence (P07308 whole entry): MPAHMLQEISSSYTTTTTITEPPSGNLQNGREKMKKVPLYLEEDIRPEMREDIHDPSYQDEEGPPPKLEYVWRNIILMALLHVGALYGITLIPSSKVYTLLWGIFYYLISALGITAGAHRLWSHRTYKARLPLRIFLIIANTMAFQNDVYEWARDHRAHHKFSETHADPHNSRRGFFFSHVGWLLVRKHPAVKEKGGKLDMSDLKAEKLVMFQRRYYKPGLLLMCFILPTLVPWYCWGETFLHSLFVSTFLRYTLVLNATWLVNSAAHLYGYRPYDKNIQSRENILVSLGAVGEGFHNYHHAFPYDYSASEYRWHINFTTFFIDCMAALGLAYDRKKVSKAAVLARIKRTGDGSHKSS

HepG2 = experiment: Ratio IC50 for SCD-1 activity in organic anion transporting polypeptides-deficient human HepG2 cells to IC50 for SCD-1 activity in Sprague-Dawley rat Hepatocytes expressing organic anion transporting polypeptides; assay type: cell-based
Method in brief: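 Cellular SCD IC50s measured in human HepG2 cells (lacking active OATPs) and in rat hepatocytes (active OATPs). Hepatocytes preincubated with compound for 15 min at 37 °C, then given 14C-stearic acid (final 0.5 μCi/ml) for 1 h with shaking. Lipids hydrolysed in 2N NaOH at 75 °C, acidified and extracted. Radiolabelled oleic and stearic acid resolved by HPLC with flow scintillation detection. Mean of at least n = 3. HepG2 IC50 divided by hepatocyte IC50.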

Stearoyl-CoA desaturase = molecular target: T2, Stearoyl-CoA desaturase (Homo sapiens, UniProt O00767); experiment: Inhibition of SCD-1 activity in organic anion transporting polypeptides-deficient human HepG2 cells assessed as reduction in [I-14C] stearoyl CoA desaturation by scintillation counting; assay type: cell-based
T2 sequence (O00767 whole entry): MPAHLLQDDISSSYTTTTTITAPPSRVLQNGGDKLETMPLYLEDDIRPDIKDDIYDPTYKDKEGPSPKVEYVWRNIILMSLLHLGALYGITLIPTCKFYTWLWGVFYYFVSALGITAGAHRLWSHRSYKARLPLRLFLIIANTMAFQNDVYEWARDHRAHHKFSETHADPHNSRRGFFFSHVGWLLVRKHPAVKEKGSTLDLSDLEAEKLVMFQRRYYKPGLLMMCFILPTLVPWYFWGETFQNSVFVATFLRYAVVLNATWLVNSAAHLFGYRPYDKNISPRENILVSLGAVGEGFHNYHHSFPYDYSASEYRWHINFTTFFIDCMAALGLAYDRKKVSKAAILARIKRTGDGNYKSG

Acyl-CoA desaturase 1 [2] = molecular target: T1, Acyl-CoA desaturase 1; experiment: Inhibition of SCD-1 activity in Sprague-Dawley rat Hepatocytes expressing organic anion transporting polypeptides assessed as reduction in [I-14C] […] desaturation by scintillation counting; assay type: cell-based, Hepatocyte
Method in brief: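 Rat hepatocytes (4 × 10^6 cells/mL) were preincubated with compound for 15 min at 37 °C/5% CO2. 14C-stearic acid (final 0.5 μCi/mL) was then added for 1 h with shaking. Cells were washed, hydrolyzed in 2N NaOH at 75 °C for 1 h, acidified and extracted. Radiolabeled oleic and stearic acids were quantified by HPLC with flow scintillation detection. Mean of at least n = 3.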

[3] = Oral bioavailability in C57BL6 mouse at 10 mg/kg BID; assay type: ADME, organism-based; conditions: in vivo, in the assay text read “10 mg/kg” for “10 mg/kg BID”
Method in brief: (§1)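 Fasted male C57BL6 mice given 2 mg/kg IV and 10 mg/kg PO. Plasma drug levels measured by LC-MS/MS, mean of n = 3 animals, and PK parameters derived from these.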

[4] = Half life in fasted C57BL6 mouse at 2 mg/kg, iv and 10 mg/kg, po BID; assay type: ADME, organism-based; conditions: in vivo
Method in brief: (§2)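 Fasted male C57BL6 mice received 2 mg/kg IV and 10 mg/kg PO. For the reference compound, IV was given as a solution in 60% PEG-200 and PO as a suspension in 1% methocel. Plasma levels were measured by LC-MS/MS. Values are the mean of n = 3 animals.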

[5] = Cmax in plasma of fasted C57BL6 mouse at 2 mg/kg, iv and 10 mg/kg, po BID; assay type: ADME, organism-based; method in brief: as §2
[6] = AUC in plasma of fasted C57BL6 mouse at 2 mg/kg, iv and 10 mg/kg, po BID; assay type: ADME, organism-based; method in brief: as §2
[7] = Clearance in fasted C57BL6 mouse at 2 mg/kg, iv and 10 mg/kg, po BID; assay type: ADME, organism-based; conditions: in vivo; method in brief: as §2
[8] = Volume of distribution in fasted C57BL6 mouse at 2 mg/kg, iv and 10 mg/kg, po BID; assay type: ADME, organism-based; conditions: in vivo; method in brief: as §1
Mus musculus [9] = experiment: Antidiabetic activity in diet-induced obese C57BL6 mouse assessed as reduction in body weight gain at 30 mg/kg, po BID; assay type: functional, organism-based; set-up: dose 30 mg/kg
Mus musculus [10] = experiment: Inhibition of SCD activity in liver of diet-induced obese C57BL6 mouse assessed as reduction in desaturation induces at 30 mg/kg, po BID; assay type: functional, organism-based; set-up: dose 30 mg/kg

Compound	Ratio (Liver)	IC50 (Acyl-CoA desaturase 1 [1])	Ratio IC50 (HepG2)	IC50 (Stearoyl-CoA desaturase)	IC50 (Acyl-CoA desaturase 1 [2])	bioavailability [3]	half-life [4]	Cmax [5]	AUC [6]	clearance [7]	Vd [8]	Activity (Mus musculus [9])	inhibition (Mus musculus [10])
Fc1ccc(Br)c(OC2CCN(c3nnc(-c4nn[nH]n4)s3)CC2)c1	26	34 nM	4	12.6 µM	3070 nM	–	–	–	–	–	–	–	–
O=C([O-])Cn1nnc(-c2cc(N3CCC(Oc4cc(F)ccc4Br)CC3)no2)n1.[Na+]	–	–	–	–	–	12%	42 min	400 nM	1 µM·h	41 mL/min/kg	1 L/kg	–	–
O=C(O)Cn1nnc(-c2nnc(N3CCC(Oc4cc(F)ccc4Br)CC3)s2)n1	40	7 nM	5	0.904 µM	189 nM	–	–	–	–	–	–	inactive	Active
